# Exocytosis inh: blocks lytic granule exocytosis | TALL-104 LAMP-1 surface exposure, flow cytometry; cells stimulated with thapsigargin and PMA | inhibition, % at 10 µM | actives 0.66% (n = 360,000) | AID 651702;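 active = inhibition above about 55%, limit read from the data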
# V-ATPase pH: yeast V-ATPase proton transport regulation by pHLuorin; S. cerevisiae, pHLuorin cytosolic pH fluorescence; response, % at 10 µM; actives 0.37% (n = 350,000); in the data active = response mostly above about 7.3%, no sharp cut-off; inactive = mostly below about 5.4%; note: actives read high
# Beta2AR agonist: activates human beta-2 adrenergic receptor causing internalization | Am2.2-beta2AR cells, FAP receptor internalization, flow cytometry | AID 504454 | P07550 | actives 0.43% (n = 340,000) | response, % (no concentration beside the values);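 active = response above a set limit, near 3 SD of response in nonfluorescent compounds, cut at about 42% in these data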
# Target sequence (P07550 whole entry, looked up): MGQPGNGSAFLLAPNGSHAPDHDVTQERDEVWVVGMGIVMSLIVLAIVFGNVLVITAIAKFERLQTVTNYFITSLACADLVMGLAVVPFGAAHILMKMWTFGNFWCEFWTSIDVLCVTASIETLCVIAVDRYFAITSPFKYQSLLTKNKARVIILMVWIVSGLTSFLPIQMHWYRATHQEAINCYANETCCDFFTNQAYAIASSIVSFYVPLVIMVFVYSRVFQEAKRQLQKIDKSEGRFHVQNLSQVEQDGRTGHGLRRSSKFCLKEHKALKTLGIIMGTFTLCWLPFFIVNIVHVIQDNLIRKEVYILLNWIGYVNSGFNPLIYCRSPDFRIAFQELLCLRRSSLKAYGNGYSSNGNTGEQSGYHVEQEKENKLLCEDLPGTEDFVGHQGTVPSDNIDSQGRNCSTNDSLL
# T cell HTS: T cell immune modulators affecting CD8 T cell-vesicle binding | 2C CD8+ T cell-vesicle binding, flow cytometry; hits give low values | AID 2052 | actives 0.068% (n = 330,000) | response (vesicle binding), % at 7 µM;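 active = response, share of CD8 T cells binding vesicles, and their 90th percentile fluorescence all below set limits, cut at about 80% in these data, passing the limit was not always enough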;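 note: values below 100% mean blocked vesicle binding to the CD8+ T cells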
#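 Incubation: binding step 1.5 h, 37 °C, antibody labelling 20 min, ice; system: murine 2C transgenic CD8+ T lymphocytes; technique: cytometric PE anti-B7-1 and Alexa647 anti-CD8 signals after 1% paraformaldehyde fixation; also added: QL9-charged Drosophila Ld/ICAM-1/B7-1 vesicles; control set: naked versus QL9-loaded vesicles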
# rCAG RNA binder: binds r(CAG) RNA repeats | r(CAG) RNA repeat, TO-PRO-1 dye displacement fluorescence | inhibition, % at 3 µM | actives 1.3% (n = 370,000) | AID 651821;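 active = inhibition above the plate cutoff, the mean of all test compounds on that plate plus 3 SD, cut at about 35% in these data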;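 note: 0% = DMSO alone and 100% = 100 µM mitoxantrone as full dye displacement; higher means more dye released from RNA so lower well fluorescence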
# MPTP block: permeability transition pore inhibition; inhibition, % at 10 µM; AID 602449; isolated mouse mitochondria, Ca2+ swelling absorbance, 30 min; actives 1.4% (n = 360,000);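 active = inhibition of 50% or more, scaled per plate between neutral and stimulator controls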;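 note: 0% = DMSO wells given calcium and 100% = 1 mM EGTA wells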
# * hit, by the source's call; i = inactive; . = not tested or not shown. Only some compounds are listed: those with a hit (about 3.8% of all), similar ones and a draw of the others.
SMILES,Exocytosis inh,V-ATPase pH,Beta2AR agonist,T cell HTS,rCAG RNA binder,MPTP block
CCOC(=O)C[n+]1c(C)sc2ccc(OC)cc21,74.7*,1.2,6.7,383.4,.,-2.6
C/C(=N\NC(=O)c1ccc(Br)o1)c1cc2c(cc1NC(=O)CCC(=O)O)OCO2,1.7,0.1,-5.4,0.0*,1.0,-0.2
CCN(CC)Cc1cc(Nc2c3ccccc3nc3c4ccccc4n(C)c23)cc(CN(CC)CC)c1O,100.3*,-4.7,-12.6,.,12.8,2.2
CCOC(=O)C1(Cc2cccc(OC)c2)CCN(CC=C(C)C)CC1,-0.7,0.0,-8.8,156.0,-8.0,9.2
CC(=O)OC12CCCN(C1)/C(=C/c1cccc(Cl)c1)C2 (stereo not drawn),.,.,.,.,1.1,.
Cc1ccccc1CNC(=O)c1cccc2c1C(=O)N(Cc1cccnc1)C2,.,.,.,.,0.1,.
COc1ccc(CC(N)c2csc(NC(=O)Nc3cc(OC)ccc3OC)n2)cc1 (stereo not drawn),8.9,.,.,.,12.8,3.2
CCOc1ccc(S(=O)(=O)N2CCC(C(=O)OC(C)C(=O)NC3CCCCC3C)CC2)cc1 (stereo not drawn),-6.5,-2.5,2.4,0.0*,-2.0,-1.3
Cc1sc(NC(=O)CSc2n[nH]c(N)n2)c(C#N)c1C,17.9,-4.0,7.9,.,50.4*,0.2
O=C(COC(=O)C1CC2C=CC1C2)NCc1ccc(F)cc1 (stereo not drawn),-1.7,0.7,-4.8,54.8*,-4.9,0.9
CCc1cc2c(COC(=O)c3cccc(S(C)(=O)=O)c3)cc(=O)oc2cc1O,2.5,-1.6,61.1*,0.0,10.0,1.0
CC1(C)C2CCC1(C)C(OCCNCCOC(=O)Nc1ccccc1)C2 (stereo not drawn),-0.2,13.6*,0.1,126.3,-7.2,4.9
COc1ccc2nc(NC(=O)CSc3nc(C)cc(=O)[nH]3)sc2c1,0.1,-7.0,5.9,598.9,11.5,0.8
O=C1C(Cl)=C(N2CCN(c3ccccc3[N+](=O)[O-])CC2)C(=O)c2ccccc21,46.9,1.1,81.4*,238.9,11.7,6.3
CC1=NOC(=O)/C1=C\c1ccc(-c2ccccc2Br)o1,92.4*,0.9,36.1,.,23.5,2.8
CCOC(=O)C(C)Oc1cccc2c(=O)n(CC(=O)NCCc3ccccc3)ccc12 (stereo not drawn),-3.1,-0.1,14.8,593.0,-7.6,0.6
CCN(CC)S(=O)(=O)c1ccc(Cl)c(NC(=O)COC(=O)C2CCCCC2)c1,5.0,1.5,-2.6,0.0*,-1.7,-0.4
Cc1ccc(-c2nnc(NC(=O)c3ccco3)o2)c(C)c1,12.1,0.0,-3.0,324.1,6.7,-0.2
CC(=O)Oc1oc(-c2ccccc2)nc1C=Nc1ccc(N(C)C)cc1,93.6*,-1.3,3.8,278.8,-2.3,8.0
Cc1ccc(CCC2C3=C(CCCC3=O)OC3=C2C(=O)CCC3)cc1,0.4,-1.4,-0.9,0.0*,-7.5,-1.5
CCOC(=O)CC[C@H]1CC[C@]2(CCCN(C(=O)c3ccco3)C2)O1,.,.,.,.,-0.1,.
CC(=O)n1cc(N(C(=O)CCl)c2ccc([N+](=O)[O-])cc2)c2ccccc21,0.6,-0.3,61.5*,413.9,-1.5,2.5
CCOC(=O)C1=C(CSc2nc(-c3ccccc3)ccc2C#N)OC(N)=C(C#N)C1c1ccc(OC)cc1 (stereo not drawn),74.6*,-0.9,-4.2,218.0,26.0,0.3
O=C(NC1CCCCN(Cc2ccc(Cl)cc2)C1=O)C1C2CC3CC(C2)CC1C3 (stereo not drawn),.,.,.,.,7.5,.
COc1ccc2nc(C)cc(N3CCOCC3)c2c1,-1.9,-0.3,1.5,190.4,-4.0,0.6
SMILES,Exocytosis inh,V-ATPase pH,Beta2AR agonist,T cell HTS,rCAG RNA binder,MPTP block
CC(C)(C)C(=O)OC12CCCN(C1)/C(=C/c1ccc(C#N)cc1)C2 (stereo not drawn),.,.,.,.,-4.7,.
Cc1nc(COC(=O)c2ccc(CO)cc2)cs1,-3.4,0.2,-0.5,116.4,6.7,1.6
O=C(NCc1ccc(F)c(F)c1)C1CCCN(c2nc3ccccc3o2)C1 (stereo not drawn),.,.,.,.,-0.5,.
C[C@H](O)[C@@H]1C(=O)N2CCc3c([nH]c4c(-c5ccccc5)cccc34)[C@@H]2C[C@@H]1N(C)C(=O)/C=C/c1ccccc1,.,.,.,.,5.4,.
CC/C=C\[C@H](O)[C@H](O)C1=C(C)C(=O)[C@]2(O1)C(=O)N[C@@](OC)(C(=O)c1ccccc1)[C@@H]2O,.,.,.,.,0.8,.
C/C(C=NNC(=O)CSc1nnc(-c2ccc(Cl)cc2)n1-c1ccc(C)cc1)=C\c1ccccc1,.,.,.,.,6.8,.
CCOC(=O)c1[nH]c(=S)n(-c2ccccc2)c1C(=O)OCC,2.7,0.8,.,.,1.9,-1.5
Cc1ccc(N=C2NC(=O)C(CC(=O)O)S2)cc1 (stereo not drawn),-6.5,21.6*,-0.1,427.3,.,-1.5
COc1ccc(/C=C2\SC(=NCc3ccccc3)NC2=O)cc1,0.3,4.3,-7.9,287.5,7.8,1.6
O=C(Nc1ccc(Cl)cc1)c1cccs1,-2.7,3.7,-9.4,109.5,-0.4,0.0
CC(C)(C)c1ccc(/C=N/N2C(=O)CSC2=S)cc1,-9.4,0.7,64.9*,168.5,9.3,-0.8
O=C(CNC(=O)c1sc2ccccc2c1Cl)NCc1ccc(F)cc1,2.2,17.9*,2.2,456.8,2.7,1.8
CCOC(=O)C1=CCN(S(=O)(=O)c2cccc(Cl)c2)C1c1cccc(Br)c1 (stereo not drawn),.,.,.,.,4.2,.
Cc1ccc(C)c(CSc2nnc(-c3cccs3)n2Cc2ccco2)c1,2.0,4.3,66.7*,459.6,-6.9,4.9
O=C1CCc2ccccc2N1,6.1,1.5,-4.6,583.5,-4.8,0.6
COC(=O)[C@@]12CCCCC3=C1N(CCC3)C(=O)[C@H]2CC(=O)NCc1cccc(C(F)(F)F)c1,.,.,.,.,0.2,.
Cc1c(Cl)cccc1-c1ccc(C(=O)N2CCN(c3ccc([N+](=O)[O-])cc3)CC2)o1,58.4*,1.4,1.9,479.3,3.0,-5.0
COc1ccc(-n2c(COc3ccccc3)nnc2SCC(=O)Nc2ccccc2-c2ccccc2)cc1,.,.,.,.,6.2,.
O=S(=O)(Nc1nccs1)c1ccc(F)cc1,0.2,-3.0,5.4,657.2,4.1,-4.0
O=C(Nc1ccccc1)c1nnsc1S(=O)c1ccc(Cl)cc1 (stereo not drawn),60.3*,15.0,37.7,128.4,-2.2,-2.4
O=C(/C=C/c1cc(Br)ccc1O)c1ccco1,11.0,-0.6,85.7*,120.7,7.9,41.1
CN(C)CCCC(=O)c1ccc2c(c1)OCO2,1.1,-2.1,-3.8,389.9,0.3,18.0
Cc1ccc(Oc2c(C(N)=O)cc([N+](=O)[O-])cc2[N+](=O)[O-])cc1,26.0,3.8,56.6*,231.3,1.2,0.3
Cc1ccc(/C=C/C(=O)NC2CCCCCCC2)o1,58.0*,-0.5,6.5,375.7,7.5,2.1
CC(=O)Oc1cc(C(=O)OCC(=O)NC23CC4CC(CC(C4)C2)C3)cc(OC(C)=O)c1OC(C)=O,7.4,0.0,15.7,.,52.9*,1.1
Cc1nc2ccccc2c2oc(C(=O)N3CCN(c4ccc([N+](=O)[O-])cc4)CC3)cc12,2.2,-3.7,50.8*,i,1.9,-0.6
O=C(COC(=O)c1ccc(S(=O)(=O)N2CCOCC2)cc1)Nc1ccccc1OC(F)F,-1.8,-2.7,-9.2,0.0*,-0.1,-2.7
